According to ChEMBL document CHEMBL1828576, “Synthesis of new six- and seven-membered 1-N-iminosugars as promising glycosidase inhibitors” (Bioorg Med Chem, 2011):
Active and inactive are the calls of the source. The rule behind the calls is not given here.

How the values were obtained:
Canavalia ensiformis [1] = assay: Inhibition of jack bean N-acetyl-beta-D-glucosaminidase assessed as p-nitrophenol release at 1 mM pre-incubated for 1 hr by Lineweaver-Burk plot analysis
In short: (§1)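 Each enzyme was pre-incubated with inhibitor (10 µM to 1000 µM) at its optimal pH for 1 h at 37 °C. Hydrolysis was initiated with 2 mM p-nitrophenyl glycopyranoside substrate prepared in 0.025 M citrate, pH 4.0, and quenched with 0.05 M borate, pH 9.8. p-Nitrophenol was read at 405 nm, with controls lacking inhibitor run in parallel. Ki and mode of inhibition were derived from Lineweaver–Burk plots.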

[2] = Inhibition of baker's yeast alpha-glucosidase assessed as residual hydrolysis of p-nitrophenyl-alpha-D-glucopyranoside pre-incubated for 1 hr by Lineweaver-Burk plot analysis; set-up: species or system Saccharomyces cerevisiae; in short: as §1
Geobacillus toebii [3] = assay: Inhibition of Geobacillus toebii BK1 alpha-galactosidase assessed as residual hydrolysis of p-nitrophenyl-alpha-D-galactopyranoside at 1 mM pre-incubated for 1 hr by Lineweaver-Burk plot analysis
In short: (§2)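 The enzyme was pre-incubated with inhibitor (10 µM to 1000 µM) for 1 h at 60 °C at the enzyme's optimal pH. The reaction was started with 2 mM p-nitrophenyl glycopyranoside made up in 0.025 M citrate buffer, pH 4.0. It was stopped with 0.05 M borate buffer, pH 9.8, and released p-nitrophenol was read at 405 nm against inhibitor-free controls. Ki and inhibition type came from Lineweaver–Burk plots.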

[4] = Inhibition of baker's yeast alpha-glucosidase assessed as residual hydrolysis of p-nitrophenyl-alpha-D-glucopyranoside pre-incubated for 1 hr by spectrometric analysis; set-up: species or system Saccharomyces cerevisiae; in short: as §1
Canavalia ensiformis [5] = assay: Inhibition of jack bean N-acetyl-beta-D-glucosaminidase assessed as p-nitrophenol release at 1 mM pre-incubated for 1 hr by spectrometric analysis; in short: as §1
Canavalia ensiformis [6] = assay: Inhibition of jack bean alpha-mannosidase assessed as residual hydrolysis of p-nitrophenyl-alpha-D-mannopyranoside at 1 mM pre-incubated for 1 hr by Lineweaver-Burk plot analysis; in short: as §1
Prunus dulcis [7] = assay: Inhibition of almond seed beta-galactosidase assessed as residual hydrolysis of p-nitrophenyl-beta-D-galactopyranoside at 1 mM pre-incubated for 1 hr by Lineweaver-Burk plot analysis; in short: as §1
Prunus dulcis [8] = assay: Inhibition of almond seed beta-glucosidase assessed as residual hydrolysis of p-nitrophenyl-beta-D-glucopyranoside at 1 mM pre-incubated for 1 hr by Lineweaver-Burk plot analysis; in short: as §1
[9] = Inhibition of sweet almond beta-glucosidase; set-up: species or system Prunus dulcis; in short: as §1
[10] = Inhibition of Geobacillus toebii BK1 alpha-galactosidase assessed as residual hydrolysis of p-nitrophenyl-alpha-D-galactopyranoside pre-incubated for 1 hr by spectrometric analysis; in short: as §2
[11] = Inhibition of Geobacillus toebii BK1 alpha-galactosidase assessed as residual hydrolysis of p-nitrophenyl-alpha-D-galactopyranoside pre-incubated for 1 hr by Lineweaver-Burk plot analysis; in short: as §2
Geobacillus toebii [12] = assay: Competitive inhibition of Geobacillus toebii BK1 alpha-galactosidase assessed as residual hydrolysis of p-nitrophenyl-alpha-D-galactopyranoside pre-incubated for 1 hr by Lineweaver-Burk plot analysis; in short: as §2
Saccharomyces cerevisiae = assay: Inhibition of baker's yeast alpha-glucosidase assessed as residual hydrolysis of p-nitrophenyl-alpha-D-glucopyranoside at 1 mM pre-incubated for 1 hr by Lineweaver-Burk plot analysis; in short: as §1

Row | Structure (SMILES) | inhibition (Canavalia ensiformis [1]) | Ki [2] | inhibition (Geobacillus toebii [3]) | IC50 [4] | inhibition (Canavalia ensiformis [5]) | inhibition (Canavalia ensiformis [6]) | inhibition (Prunus dulcis [7]) | inhibition (Prunus dulcis [8]) | Ki [9] | IC50 [10] | Ki [11] | inhibition (Geobacillus toebii [12]) | inhibition (Saccharomyces cerevisiae)
1 | OCC[C@@H]1CNC[C@H](O)[C@@H](O)[C@@H]1O | inactive | 131 µM | inactive | 675 µM | < 50% | inactive | inactive | inactive | – | – | – | – | –
2 | OC[C@H]1CNC[C@@H](O)[C@@H]1O [AFEGOSTAT] | – | – | – | – | – | – | – | – | 110 nM | – | – | – | –
3 | OCC[C@@H]1CNC[C@@H](O)[C@@H]1O | inactive | – | – | – | < 50% | inactive | inactive | inactive | – | 65 µM | 66 µM | Active | inactive
4 | CN1C[C@@H](CCO)[C@@H](O)[C@H](O)C1 | inactive | – | – | – | < 50% | inactive | inactive | inactive | – | 50 µM | 54 µM | Active | inactive
